Measured values as given in publication PMC2659690 (Molecular Pharmaceutics, 2008).
Where a SMILES comes first, the peptide text is derived from it. [ ]: non-standard residue; d: D form. Sar = CNCC(=O)O

Legend:
Capan-2 cell homogenates = assay: Enzymatic stability in Capan-2 cell homogenate; format: in vitro ADME, human; details: 500 μg/mL protein, 37 °C, mean ± SD, n = 3
PEPT1 [1] = target: T1, PEPT1 (Homo sapiens, UniProt P46059); assay: [3H]Gly-Sar uptake inhibition in Capan-2 cells; format: cell-based
T1 sequence (P46059 1-708): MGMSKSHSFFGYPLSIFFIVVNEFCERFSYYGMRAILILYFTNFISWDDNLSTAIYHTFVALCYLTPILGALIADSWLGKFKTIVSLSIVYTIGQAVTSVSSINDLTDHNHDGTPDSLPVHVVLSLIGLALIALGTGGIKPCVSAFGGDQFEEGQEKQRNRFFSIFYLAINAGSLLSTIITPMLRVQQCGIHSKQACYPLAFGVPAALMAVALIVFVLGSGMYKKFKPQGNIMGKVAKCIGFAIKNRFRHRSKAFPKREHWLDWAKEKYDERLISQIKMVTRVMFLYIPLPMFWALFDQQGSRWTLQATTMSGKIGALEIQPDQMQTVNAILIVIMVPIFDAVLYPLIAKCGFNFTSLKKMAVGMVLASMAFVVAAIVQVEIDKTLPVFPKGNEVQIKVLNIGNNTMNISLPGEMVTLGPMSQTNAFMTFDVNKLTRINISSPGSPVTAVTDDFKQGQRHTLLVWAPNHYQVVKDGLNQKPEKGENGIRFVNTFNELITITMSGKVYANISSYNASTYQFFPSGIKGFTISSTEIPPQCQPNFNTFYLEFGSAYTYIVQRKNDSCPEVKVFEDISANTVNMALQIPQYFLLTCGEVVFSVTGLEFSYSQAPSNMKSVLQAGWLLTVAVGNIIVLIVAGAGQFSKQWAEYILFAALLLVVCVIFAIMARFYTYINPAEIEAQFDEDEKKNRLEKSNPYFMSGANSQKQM

AsPC-1 cell homogenates = assay: Enzymatic stability in AsPC-1 cell homogenate; format: in vitro ADME, human; details: 500 μg/mL protein, 37 °C, mean ± SD, n = 3
PEPT1 [2] = target: T1, PEPT1; assay: [3H]Gly-Sar uptake inhibition in AsPC-1 cells; format: cell-based
PEPT1 [3] = target: T1, PEPT1; assay: [3H]Gly-Sar uptake inhibition in Caco-2 cells; format: cell-based
[4] = Stability in human plasma; format: in vitro ADME; details: undiluted human plasma, 37 °C; mean ± SD, n = 3
Caco-2 cell homogenates = assay: Enzymatic stability in Caco-2 cell homogenate; format: in vitro ADME, human; details: 500 μg/mL protein, 37 °C, mean ± SD, n = 3
Chemical stability = format: physicochemical; details: pH 7.4 phosphate buffer, 37 °C; mean ± SD, n = 3
AsPC-1 cells = assay: Cell proliferation; format: cell-based; details: Homo sapiens, ASPC1, pH 6, read-out: GI50 AsPC-1
In short: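 AsPC-1 cells (passages 63-65) were grown antibiotic-free in RPMI-1640 with 10% FBS, seeded at 125,000 cells/well and left 24 h. They were washed with pH 6.0 uptake buffer and exposed 2 h at 37 °C to test compound (2-fold dilutions, 4 to 0.25 mmol/L, in that buffer); buffer alone served as 100% viability. Cells were washed twice and recovered 24 h in medium.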

[5] = Apical-to-basolateral permeability across Caco-2 monolayers; format: in vitro ADME; details: human
Capan-2 cells = assay: Cell proliferation; format: cell-based; details: Homo sapiens, Capan-2, pH 6, read-out: GI50 Capan-2
In short: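 Capan-2 cells (passages 50-54) in antibiotic-free RPMI-1640 plus 10% FBS were plated at 125,000 per well and allowed 24 h to attach. After a rinse with pH 6.0 uptake buffer, they received test compound in the same buffer (twofold series, 4 to 0.25 mmol/L; buffer-only wells as 100% viability) for 4 h at 37 °C. Two washes and 24 h recovery in medium followed.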

thymidine phosphorylase = target: T2, thymidine phosphorylase (Homo sapiens, UniProt P19971); assay: Resistance to metabolism by thymidine phosphorylase; format: in vitro ADME; details: 200 μM substrate, TP 2.0 ng/μL, phosphate buffer pH 7.0, 37 °C; mean ± SD, n = 3
T2 sequence (P19971 11-482): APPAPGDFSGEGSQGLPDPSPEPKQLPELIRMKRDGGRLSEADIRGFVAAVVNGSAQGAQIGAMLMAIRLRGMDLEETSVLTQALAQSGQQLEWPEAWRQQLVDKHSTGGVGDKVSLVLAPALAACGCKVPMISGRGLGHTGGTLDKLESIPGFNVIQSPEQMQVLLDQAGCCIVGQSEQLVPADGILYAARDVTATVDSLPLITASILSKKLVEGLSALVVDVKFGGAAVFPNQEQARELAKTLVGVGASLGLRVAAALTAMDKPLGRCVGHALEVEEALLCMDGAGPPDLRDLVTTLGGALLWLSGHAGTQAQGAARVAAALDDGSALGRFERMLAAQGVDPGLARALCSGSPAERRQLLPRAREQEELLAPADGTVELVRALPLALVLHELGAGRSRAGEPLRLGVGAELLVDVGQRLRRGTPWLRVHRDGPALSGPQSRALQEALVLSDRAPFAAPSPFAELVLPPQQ

Capan-2 cell monolayers = assay: Apical-to-basolateral permeability across Capan-2 monolayers; format: in vitro ADME, human; details: 1 mM verapamil (efflux pump inhibitor); data not shown
[6] = read-out: IC50 [3H]Gly-Sar uptake inhibition Capan-2, Capan-2 cells, 10 μmol/L Gly-Sar, 30 min, mean ± SD, n = 3
[7] = read-out: IC50 [3H]Gly-Sar uptake inhibition AsPC-1, AsPC-1 cells, 10 μmol/L Gly-Sar, 30 min, mean ± SD, n = 3
[8] = read-out: IC50 [3H]Gly-Sar uptake inhibition Caco-2, Caco-2 cells, 10 μmol/L Gly-Sar, 30 min, mean ± SD, n = 3

| Compound | t1/2 cell homogenates Capan-2 (Capan-2 cell homogenates) [min] | IC50 (PEPT1 [1]; [6]) [mM] | t1/2 cell homogenates AsPC-1 (AsPC-1 cell homogenates) [min] | IC50 (PEPT1 [2]; [7]) [mM] | IC50 (PEPT1 [3]; [8]) [mM] | t1/2 human plasma [4] [min] | t1/2 cell homogenates Caco-2 (Caco-2 cell homogenates) [min] | t1/2 buffer pH 7.4 (Chemical stability) [min] | IC50 (PEPT1 [1]) [mM] | IC50 (PEPT1 [2]) [mM] | IC50 (PEPT1 [3]) [mM] | GI50 (AsPC-1 cells) [mM] | Papp at 2 h, 0.1 mM [5] [×10⁻⁶ cm/s] | GI50 (Capan-2 cells) [mM] | t1/2 in the presence of thymidine phosphorylase (thymidine phosphorylase) [min] | effect of verapamil on permeability in Capan-2 cells (Capan-2 cell monolayers) |
| --- | --- | --- | --- | --- | --- | --- | --- | --- | --- | --- | --- | --- | --- | --- | --- | --- |
| CC(C)[C@H](N)C(=O)OC[C@H]1O[C@@H](n2cc(F)c(=O)[nH]c2=O)C[C@@H]1O [5′-L-valyl-floxuridine] | 5.2 ± 2.4 | 2.41 ± 0.28 | 18.7 ± 6.7 | 2.91 ± 0.38 | 1.88 ± 0.18 | 131.5 ± 54.1 | 9.4 ± 0.5 | 304.0 ± 33.3 |  |  |  |  |  |  |  |  |
| O=c1[nH]c(=O)n([C@H]2C[C@H](O)[C@@H](CO)O2)cc1F [floxuridine, 5-fluoro-2′-deoxyuridine, reference compound] |  |  |  |  |  |  |  |  | 16.1 ± 6.71 | 6.63 ± 1.52 | 8.43 ± 2.66 | > 4 | 0.69 ± 0.1 | > 4 |  |  |
| CC(C)C[C@H](N)C(=O)OC[C@H]1O[C@@H](n2cc(F)c(=O)[nH]c2=O)C[C@@H]1O [5′-L-leucyl-floxuridine] | 4.7 ± 2.1 | 1.45 ± 0.07 | 2.0 ± 0.1 | 2.6 ± 0.16 | 3.51 ± 0.11 | 82.4 ± 8.7 | 3.2 ± 0.2 | 83.2 ± 1.7 |  |  |  |  |  |  |  |  |
| 5′-L-Valyl-L-phenylalanyl-floxuridine | 56.2 ± 12.8 | 0.46 ± 0.02 | 51.6 ± 4.2 | 1.03 ± 0.08 | 2.88 ± 0.01 | 76.0 ± 14.1 | 57.6 ± 9.3 | 104.7 ± 7.0 |  |  |  |  |  |  | >500 |  |
| N[C@@H](Cc1ccccc1)C(=O)NCC(=O)OC[C@H]1O[C@@H](n2cc(F)c(=O)[nH]c2=O)C[C@@H]1O [5′-L-phenylalanyl-L-glycyl-floxuridine, 5′-L-Phenylalanyl-L-glycyl-floxuridine] | 4.3 ± 0.9 | 0.79 ± 0.02 | 10.2 ± 0.3 | 0.88 ± 0.22 | 0.78 ± 0.56 | 9.7 ± 0.8 | 6.3 ± 0.6 | 132.1 ± 10.2 |  |  |  |  |  |  | 119 ± 30 |  |
| N[C@@H](Cc1ccccc1)C(=O)OC[C@H]1O[C@@H](n2cc(F)c(=O)[nH]c2=O)C[C@@H]1O [5′-L-phenylalanyl-floxuridine] | 3.0 ± 0.1 | 3.71 ± 2.13 | 11.8 ± 1.7 | 1.97 ± 0.09 | 1.99 ± 0.82 | 62.8 ± 0.8 | 11.1 ± 9.9 | 187.0 ± 19.0 |  |  |  |  |  |  | >500 |  |
| CC[C@H](C)[C@H](N)C(=O)NCC(=O)OC[C@H]1O[C@@H](n2cc(F)c(=O)[nH]c2=O)C[C@@H]1O [5′-L-isoleucyl-L-glycyl-floxuridine, 5′-L-Isoleucyl-L-glycyl-floxuridine] | 18.7 ± 1.4 | 0.44 ± 0.02 | 25.1 ± 5.8 | 0.29 | 0.39 ± 0.01 | 9.5 ± 0.5 | 20.5 ± 1.1 | 33.5 ± 2.4 |  |  |  |  |  |  | 223 ± 54 |  |
| CN(CC(=O)O)C(=O)CN [glycylsarcosine (Gly-Sar), glycylsarcosine] (H-Gly-[Sar]-OH) |  |  |  |  |  |  |  |  |  |  |  |  |  | 25.7 ± 8.1 |  |  |
| NCC(=O)N1CCC[C@H]1C(=O)O [glycylproline (Gly-Pro), glycylproline] (H-Gly-Pro-OH) |  |  |  |  |  |  |  |  |  |  |  |  |  | 29.5 ± 6.5 |  |  |
| CC(C)C[C@H](N)C(=O)NCC(=O)OC[C@H]1O[C@@H](n2cc(F)c(=O)[nH]c2=O)C[C@@H]1O [5′-L-leucyl-L-glycyl-floxuridine, 5′-L-Leucyl-L-glycyl-floxuridine] | 3.9 ± 1.1 | 0.34 ± 0.01 | 3.6 ± 0.8 | 0.51 ± 0.03 | 3.8 ± 0.6 | 6.7 ± 0.3 | 4.1 ± 0.1 | 23.2 ± 4.1 |  |  |  |  |  |  | 138 ± 11 |  |
| NCC(=O)OC[C@H]1O[C@@H](n2cc(F)c(=O)[nH]c2=O)C[C@@H]1O [5′-L-glycyl-floxuridine] | 49.7 ± 5.6 | 2.79 ± 0.08 | 27.6 ± 5.8 | 2.71 ± 0.53 | 2.28 ± 0.59 | 72.1 ± 15.0 | 24.1 ± 2.0 | 85.5 ± 3.2 |  |  |  |  |  |  | 250 ± 54 |  |
| CC[C@H](C)[C@H](N)C(=O)OC[C@H]1O[C@@H](n2cc(F)c(=O)[nH]c2=O)C[C@@H]1O [5′-L-isoleucyl-floxuridine] | 139.9 ± 15.3 | 2.38 ± 0.12 | 198.0 ± 70.2 | 4.12 ± 1.75 | 0.72 ± 0.03 | 271.4 ± 3.2 | 192.3 ± 31.8 | 1194.5 ± 660.6 |  |  |  |  |  |  | >500 |  |
| N[C@@H](Cc1ccccc1)C(=O)N[C@@H](Cc1ccc(O)cc1)C(=O)OC[C@H]1O[C@@H](n2cc(F)c(=O)[nH]c2=O)C[C@@H]1O [5′-L-phenylalanyl-L-tyrosyl-floxuridine, 5′-L-Phenylalanyl-L-tyrosyl-floxuridine] | 42.8 ± 0.0 | 1.2 ± 0.16 | 59.7 ± 1.4 | 0.61 ± 0.18 | 0.66 ± 0.25 | 80.6 ± 3.7 | 103.8 ± 55.5 | 233.9 ± 6.6 |  |  |  |  |  |  | >500 | not affected |
